What all share (format): functional
The subject of one assay is Aspergillus fumigatus. Briefly: Tested for in vitro antifungal activity against Aspergillus fumigatus ATCC 26430. The method, boiled down:
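Mould grown in microplates in RPMI1640 buffered at pH 7.0, incubated at 30 °C. MIC is the lowest test-compound concentration that inhibits growth by 80%.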

The test system of assay [1] is Candida albicans. Briefly: Tested for in vitro antifungal activity against Candida albicans ATCC 24433. The essentials: (§1)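 Microplate growth assay in RPMI1640 medium buffered at pH 7.0, incubated at 35 °C. MIC is the lowest test-compound concentration that inhibits fungal growth by 80%.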
The subject of assay [2] is Candida albicans. Briefly: Tested for in vitro antifungal activity against Candida albicans ATCC 24433 in the presence of horse serum (20%). The essentials:
(§2)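 RPMI1640 medium buffered at pH 7.0, with 20% horse serum added for the incubation. Microplates incubated at 35 °C. MIC is the lowest concentration giving 80% inhibition of fungal growth.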

Assay [3] has as its system Candida albicans. Briefly: Tested for in vitro antifungal activity against Candida albicans ATCC 64550. The essentials: as §1
Assay [4] relates to Candida albicans. In words: Tested for in vitro antifungal activity against Candida albicans SANK51486. The method, boiled down:
as §1

Assay [5] deals with Candida albicans. In words: Tested for in vitro antifungal activity against Candida albicans SANK51486 in the presence of horse serum (20%). The method, boiled down:
as §2

Assay [6] relates to Candida albicans. Briefly: Tested for in vitro antifungal activity against Candida albicans TIMM3164. The method, boiled down: as §1
Another assay relates to Candida parapsilosis. In words: Tested for in vitro antifungal activity against Candida parapsilosis ATCC 90018. Particulars: Lodderomyces parapsilosis. The essentials:
as §1

A further assay has as its system Cryptococcus neoformans. Briefly: Tested for in vitro antifungal activity against Cryptococcus neoformans TIMM1855. The method, boiled down:
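Yeast grown in microplates in yeast nitrogen base buffered at pH 7.0, incubated at 35 °C. MIC is the lowest concentration inhibiting growth by 80%.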

For the next assay, the system named is Candida tropicalis. In words: Tested for in vitro antifungal activity against Candida tropicalis ATCC750. The method, boiled down:
as §1

The test system of another assay is Nakaseomyces glabratus. Briefly: Tested for in vitro antifungal activity against Candida glabrata ATCC 90030. The essentials:
as §1

Drawing on ChEMBL document CHEMBL1135162, “Synthesis and evaluation of N-substituted 1,4-oxazepanyl Sordaricins as selective fungal EF-2 inhibitors” (2002), this text covers MIC for five molecules.

In brackets after ≈: the same amount, converted by molar mass. Where only a bound is given, the exact number is not on record here.

Consider `COc1ccc(CN2C[C@H](OCC34C[C@@H]5[C@H](C)CC[C@H]5C5(C=O)CC3C=C(C(C)C)C45C(=O)O)O[C@H](C)[C@@H](OC)C2)cc1` (stereo not given in full), for which the MIC (in general, the smallest concentration in the dilution series that meets the test's criterion for growth inhibition) is > 32 µg/mL against Aspergillus fumigatus; ≤ 0.063 µg/mL in the assay on Candida albicans [1]; 1 µg/mL in the assay on Candida albicans [2]; ≤ 0.063 µg/mL in the assay with Candida albicans [3]; ≤ 0.063 µg/mL against Candida albicans [4]; 0.5 µg/mL in the assay on Candida albicans [5]. For the same molecule, the MIC was ≤ 0.063 µg/mL in the assay on Candida albicans [6]; > 32 µg/mL against Candida parapsilosis; 2 µg/mL (≈ 3.36 µM) in the assay with Cryptococcus neoformans; 0.25 µg/mL (≈ 0.42 µM) against Candida tropicalis; 0.25 µg/mL (≈ 0.42 µM) against Nakaseomyces glabratus.
Regarding `CO[C@H]1CN(Cc2ccc(C)cc2)C[C@H](OCC23C[C@@H]4[C@H](C)CC[C@H]4C4(C=O)CC2C=C(C(C)C)C34C(=O)O)O[C@@H]1C` (stereo not given in full), the MIC in the assay with Aspergillus fumigatus was > 16 µg/mL; in the assay on Candida albicans [1], 0.063 µg/mL (≈ 0.109 µM); with Candida albicans [2] it was 8 µg/mL; against Candida albicans [3] it was 0.125 µg/mL (≈ 0.216 µM); against Candida albicans [4], ≤ 0.031 µg/mL; with Candida albicans [5], 2 µg/mL. For the same molecule, the minimal inhibitory concentration (MIC) with Candida albicans [6] is 0.125 µg/mL (≈ 0.216 µM); against Candida parapsilosis it was > 16 µg/mL; against Cryptococcus neoformans it was > 16 µg/mL; in the assay with Candida tropicalis, 1 µg/mL (≈ 1.72 µM); with Nakaseomyces glabratus, 2 µg/mL (≈ 3.45 µM).
As for `C=C(Cl)CN1C[C@H](OCC23C[C@@H]4[C@H](C)CC[C@H]4C4(C=O)CC2C=C(C(C)C)C34C(=O)O)O[C@H](C)[C@@H](OC)C1` (stereo not given in full), the minimal inhibitory concentration (MIC) was > 16 µg/mL in the assay on Aspergillus fumigatus; 0.031 µg/mL (≈ 0.0563 µM) against Candida albicans [1]; 0.5 µg/mL in the assay on Candida albicans [2]; 0.031 µg/mL (≈ 0.0563 µM) against Candida albicans [3]; 0.016 µg/mL (≈ 0.0291 µM) with Candida albicans [4]; 0.5 µg/mL with Candida albicans [5]. The minimal inhibitory concentration (MIC) is 0.031 µg/mL (≈ 0.0563 µM) against Candida albicans [6]; 16 µg/mL (≈ 29.1 µM) with Candida parapsilosis; 0.125 µg/mL (≈ 0.227 µM) with Cryptococcus neoformans; 0.25 µg/mL (≈ 0.454 µM) in the assay with Candida tropicalis; 0.125 µg/mL (≈ 0.227 µM) against Nakaseomyces glabratus.
On to `C=C(C)CN1C[C@H](OCC23C[C@@H]4[C@H](C)CC[C@H]4C4(C=O)CC2C=C(C(C)C)C34C(=O)O)O[C@H](C)[C@@H](OC)C1` (stereo not given in full), for which the MIC was > 16 µg/mL in the assay with Aspergillus fumigatus; 0.031 µg/mL (≈ 0.0585 µM) against Candida albicans [1]; 0.5 µg/mL in the assay with Candida albicans [2]; 0.031 µg/mL (≈ 0.0585 µM) in the assay on Candida albicans [3]; 0.016 µg/mL (≈ 0.0302 µM) against Candida albicans [4]; 0.25 µg/mL in the assay on Candida albicans [5]. Moreover, the minimum inhibitory concentration (MIC) is 0.031 µg/mL (≈ 0.0585 µM) with Candida albicans [6]; > 16 µg/mL in the assay with Candida parapsilosis; 0.25 µg/mL (≈ 0.472 µM) against Cryptococcus neoformans; 0.125 µg/mL (≈ 0.236 µM) with Candida tropicalis; 0.25 µg/mL (≈ 0.472 µM) in the assay on Nakaseomyces glabratus.
On to `C=C(Cl)CN1C[C@H](OCC23C[C@@H]4[C@H](C)CC[C@H]4C4(C=O)CC2C=C(C(C)C)C34C(=O)O)O[C@H](C)C1` (stereo not given in full), for which the MIC in the assay on Aspergillus fumigatus was > 16 µg/mL; with Candida albicans [1], 0.031 µg/mL (≈ 0.0613 µM); in the assay on Candida albicans [2], 0.5 µg/mL; in the assay with Candida albicans [3] it was 0.031 µg/mL (≈ 0.0613 µM); in the assay with Candida albicans [4], 0.016 µg/mL (≈ 0.0316 µM); with Candida albicans [5], 0.25 µg/mL. In addition, the MIC in the assay with Candida albicans [6] amounted to 0.031 µg/mL (≈ 0.0613 µM); against Candida parapsilosis, 8 µg/mL (≈ 15.8 µM); in the assay with Cryptococcus neoformans it was 16 µg/mL (≈ 31.6 µM); in the assay on Candida tropicalis it was 0.125 µg/mL (≈ 0.247 µM); with Nakaseomyces glabratus, 0.125 µg/mL (≈ 0.247 µM).
